# Compound activity as filed in PubChem BioAssay.
# PLAP act: human PLAP activation | P05187 | purified PLAP enzyme, luminescent substrate read-out; stronger effect = higher value | activation fold at 20 µM | 1.2% of 96,000 active | AID 696; in the data active = activation fold above about 2
# Target sequence (P05187 whole entry, looked up): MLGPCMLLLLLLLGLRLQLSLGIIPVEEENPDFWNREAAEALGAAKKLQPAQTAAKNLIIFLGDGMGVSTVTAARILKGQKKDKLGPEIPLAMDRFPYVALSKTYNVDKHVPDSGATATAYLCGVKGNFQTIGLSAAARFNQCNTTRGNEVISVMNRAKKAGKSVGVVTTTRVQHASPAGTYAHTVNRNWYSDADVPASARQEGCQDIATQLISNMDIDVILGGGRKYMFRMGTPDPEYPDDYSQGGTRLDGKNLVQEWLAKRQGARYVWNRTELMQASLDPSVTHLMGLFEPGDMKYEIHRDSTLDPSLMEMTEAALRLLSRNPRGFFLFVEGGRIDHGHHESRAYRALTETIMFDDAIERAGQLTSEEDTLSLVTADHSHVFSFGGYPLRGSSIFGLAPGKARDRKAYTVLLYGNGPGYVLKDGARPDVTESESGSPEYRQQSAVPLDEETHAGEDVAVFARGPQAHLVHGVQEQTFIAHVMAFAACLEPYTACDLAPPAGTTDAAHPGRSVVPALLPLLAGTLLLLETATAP
# PostGolgi yeast: growth inhibition of a yeast mutant, post-Golgi transport screen. post-Golgi transport phenotypic cell assay. inhibition, % at 10 µM. 0.9% of 98,000 active;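 note: yeast cells grown in 1536-well plates; yeast grown about 18 h at 30C before absorbance read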
# PostGolgi ctrl: inhibits growth of the yeast control strain; inhibition, % at 10 µM; efflux-deficient yeast background strain, growth absorbance A615, 16 h; 5% of 98,000 active; AID 738
# Ecoli tolC: blocks growth of E. coli BW25113 tolC mutant | 2.2% of 65,000 active | growth inhibition, % at 10 µM (by protocol) | AID 573 | OD615;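 active = growth inhibition at or above a cutoff equal to the mean over every tested compound plus 3 SD, cut at about 60% in these data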;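 note: growth measured after 20 h incubation at 37 °C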
#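 Test system: E. coli BW25113 ΔtolC::kan bacteria; incubation: 37 °C, 20 h exposure; medium: LB broth supplemented with 50 µg/mL kanamycin; read-out basis: percent growth inhibition; signal: A615 absorbance measurement; compound: 10 µM final, single dose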
# Ecoli WT expand: growth inhibitors of E. coli BW25113 wild type | OD600 absorbance | growth inhibition, % at 100 µM | 0.15% of 98,000 active;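 active = growth inhibition above about 50% at one test dose, limit read from the data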;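 note: growth measured after 20 h incubation at 37 °C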
# * hit, by the source's call; · = no result shown. Hits are enriched below; roughly 7.2% of the tested compounds scored in any of these assays. Cut-off read from the data, not from the text of the source, unless noted: active = inhibition above about 30%; inactive = the rest.
SMILES,PLAP act,PostGolgi yeast,PostGolgi ctrl,Ecoli tolC,Ecoli WT expand
Cc1ccc(-c2cn(S(=O)(=O)c3cccc4nsnc34)nc2N)cc1,1,48*,23,53,-15
COc1ccccc1NC(=O)CN1CCN(CC(=O)Nc2ccc(F)cc2)CC1,1.5,-3,-4,3,0
CCN(CC(=O)NC(c1ccccc1)c1ccccc1)Cc1nc2ccccc2c(=O)[nH]1,·,-8,6,·,-2
COc1ccc(-c2cc(C(F)(F)F)c3c(=O)n(-c4ccccc4)[nH]c3n2)cc1,1.2,13,33*,·,1
CCOC(=O)COc1ccc(S(=O)(=O)N2CCc3ccccc3C2)cc1,1.3,10,1,17,-6
O=[N+]([O-])c1cccnc1NCCNc1ncc(C(F)(F)F)cc1Cl,0.9,5,35*,·,-2
Cc1cccc(-c2noc(CN(C(=O)c3ccc4c(c3)OCO4)C(C)C)n2)c1,1.1,6,3,13,0
CCN(CC)CCn1c2ccccc2c2cnc(N)c(C#N)c21,1.1,2,52*,·,22
Cc1ccc(-c2ccc(CCC(=O)O)n2Cc2ccco2)cc1,1.6,-2,12,18,5
CCn1c(COc2cccc3ccccc23)nnc1SCC(=O)OC1CCCCC1,2.5*,-3,18,·,-19
CCn1c(=NC(=O)CN2C(=O)CCC2=O)sc2c(OC)ccc(OC)c21,1.2,-3,16,1,1
COc1ccccc1OCC(=O)N(Cc1nc(-c2ccc(Cl)cc2)no1)C(C)C,1.6,-8,46*,10,-15
O=C(c1cc2c(s1)CCCC2)N1CCN(Cc2ccc3c(c2)OCO3)CC1,1.8,36*,27,51,2
Cc1ccccc1-c1nc(CN2CCC(C(=O)NCc3cccs3)CC2)c(C)o1,2.6*,-8,8,·,1
COC(=O)Oc1ccc(/C=N/NC(=O)CSCc2ccccc2Br)cc1OC,1,5,12,·,4
O=C(CSc1nc(C2CCCCC2)n(-c2ccccc2)n1)NCCN1C(=O)CSC1=O,2*,0,1,2,8
CCC(CC)C(=O)NC12CC3CC(CC(C3)C1)C2,0.8,-1,7,·,-21
CCOC(=O)N1CCC(N2C(=O)c3ccc(C(=O)NC4CCCCCC4)cc3C2=O)CC1,·,·,·,-4,·
COc1ccc(-c2cc3nc(C)cc(N)n3n2)cc1,0.9,-16,1,·,13
CC(C)(C)c1ccc(C(=O)CCCSC2=C(C#N)C(c3ccco3)C3=C(CCCC3=O)N2)cc1 (centres undefined),1.5,2,-7,80*,-22
COCCNC(=O)CN1CCN(Cc2cccc(Cl)c2)C1=O,0.8,9,-2,-13,-1
Cc1c(Nc2nc3ccccc3nc2N2CCN(c3ccccc3)CC2)c(=O)n(-c2ccccc2)n1C,1.9,2,34*,11,-6
Nn1c(-c2ccco2)n[nH]c1=S,0.7,4,-10,-4,9
COc1ccc(CNC(=O)CN(Cc2ccccc2)S(=O)(=O)c2ccc(Cl)cc2)cc1,1.4,2,28,·,-14
CCOC(=O)N1CCC(N2Cc3cccc(C(=O)NC(C)c4ccc5c(c4)OCCO5)c3C2=O)CC1 (centres undefined),1.6,-5,2,29,0
SMILES,PLAP act,PostGolgi yeast,PostGolgi ctrl,Ecoli tolC,Ecoli WT expand
O=C(CCCOc1ccccc1)N1CCN(c2ccccn2)CC1,1.4,-8,14,-5,0
Cc1ccc(NC(=O)N2CCC(c3nc4c(nnn4Cc4cccc(Cl)c4)c(=O)[nH]3)CC2)cc1,1.5,-4,-1,99*,-13
Cc1ccc(NC(=O)CC2S/C(=N/c3nccs3)N(C)C2=O)c(C)c1 (centres undefined),0.9,2,32*,·,-5
CC(C)(C)C(=O)NC(NC(=S)Nc1sc2c(c1C#N)CCCC2)C(Cl)(Cl)Cl (centres undefined),1,-3,15,·,-6
CC1Cc2ccccc2N1C(=O)CSc1nnnn1C(C)C (centres undefined),1.4,-4,-1,·,6
COc1cccc(-c2nc(N3CC(C)CC(C)C3)c3ccccc3n2)c1O (centres undefined),0.9,1,75*,3,-22
O=C1c2ccccc2NC(c2ccc(Cl)cc2Cl)N1Cc1ccccc1 (centres undefined),1.1,12,36*,·,-17
CC(=O)Oc1ccc2ccccc2c1C(NC(=O)Cc1ccccc1)c1ccc(Cl)cc1 (centres undefined),1.1,10,19,·,-9
Oc1cccc(Nc2nc(NCC3CCCO3)c3ccccc3n2)c1 (centres undefined),0.9,-5,5,94*,38
CCOC(=O)C(C(=O)Nc1cccc(C)c1)C1CCCCC1 (centres undefined),0.9,3,6,·,-7
CCOC(=O)C1=C(C)N=C2c3ccccc3C(=O)C2C1c1ccc(C)cc1 (centres undefined),1.2,-2,-2,·,-11
Cc1nn2c(-c3ccco3)nnc2c2ccccc12,0.8,-2,24,38,1
Cc1ccccc1OCCCn1c(=O)sc2ccccc21,1,-7,20,·,-1
CCCCOc1ccc(C(=O)OC(C)CN(C)C)cc1 (centres undefined),1.2,-1,-1,-10,4
Cc1cc([N+](=O)[O-])cnc1NC(C)c1ccccc1 (centres undefined),1,-10,13,·,-5
COc1ccc2nc(SCC(=O)N3CCCCCC3)c(C#N)cc2c1,1.2,-13,32*,26,-8
Cc1cc(Cl)ccc1OC(C)C(=O)N1CCCN(C(=O)C(C)Oc2ccc(Cl)cc2C)CC1 (centres undefined),1.4,9,44*,·,-11
Cc1cc(C)c(S(C)(=O)=O)c(Sc2ccc(Cl)cc2)n1,1,16,31*,·,-5
Cc1oncc1C(=O)NC(C)C,0.8,-7,-1,·,8
O=c1nc(NC2CCCC2)ccn1Cc1cccc(Br)c1,0.9,-6,50*,11,3
CCOc1cc2c(cc1C(C)(C)C)NC(=O)CS2,1,2,35*,9,1
Cc1cc(OCC(=O)N2CCc3ccccc3C2)c2c(-c3ccccc3)cc(=O)oc2c1,1.7,5,51*,·,-19
Cn1c(=O)c2c(nc(N3CCCCCC3)n2Cc2cccc3ccccc23)n(C)c1=O,1.5,8,62*,74*,-9
CC(C)=CC1C=C(C)C(C)C2C(=O)NNC(=O)C12 (centres undefined),1.2,-5,0,·,1
CCCc1cc(NCC2CCCO2)n2c(nc3ccccc32)c1C#N (centres undefined),1.4,-1,10,·,-3
O=C(CSc1nc2ccccc2[nH]1)NCCCn1ccnc1,2*,6,3,-18,3
Cc1ncsc1CCSc1nc2ccccc2c(=O)n1C,1,23,14,25,-2
S=c1nc2ccccc2c2nc(-c3ccccc3)[nH]n12,1.1,7,44*,23,-7
CCOCCCNC(=O)C(NC(=O)c1cnccn1)c1ccc(C)cc1 (centres undefined),1.5,-1,-9,·,4
